Measurements taken from ChEMBL document CHEMBL3596140, “Bisleuconothine A Induces Autophagosome Formation by Interfering with AKT-mTOR Signaling Pathway” (J Nat Prod, 2015).
Calls of active or inactive are those of the source.

Tests used:
[1] = molecular target: Serine/threonine-protein kinase mTOR (Homo sapiens) (UniProt P42345); experiment: Effect on mTOR phosphorylation at ser2448 in human A549 cells at 6 uM after 3 to 24 hrs by Western blot analysis; type: cell-based
Method in brief: (§1)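 A549 total lysates harvested 3, 6, 12 or 24 h after exposure to 6 μM compound or 5 μM everolimus. Western blot on PVDF with antibodies to phospho-mTOR Ser2448, phospho-AKT Thr308 and Ser473, phospho-p70S6K Thr389, phospho-PDK1 Ser241 and PRAS40 Thr246, alongside total proteins and β-actin.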

A549 [2] = experiment: Effect on BimEL protein expression in human A549 cells at 24 uM after 6 to 24 hrs by Western blot analysis; type: functional, cell-based
Method in brief: (§2)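 Total lysates of A549 cells harvested at 0, 6, 12 and 24 h after exposure to 24 μM test agent or 100 nM vinblastine. Proteins resolved, transferred to PVDF and probed for Bcl-xL, Mcl-1, Bcl-2, Bax-1, Bid, PUMA, Bim, Bik and p53, with antibodies diluted in BlockAce and β-actin as loading reference.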

[3] = molecular target: Serine/threonine-protein kinase mTOR (Homo sapiens) (UniProt P42345); experiment: Inhibition of mTOR in human A549 cells assessed as downregulation of p70S6K phosphorylation at thr389 at 6 uM after 3 to 24 hrs by Western blot analysis; type: cell-based; method in brief: as §1
A549 [4] = experiment: Prevention of autophagosome degradation in human A549 cells assessed as upregulation of p62 expression at 6 uM after 6 hrs by Western blot analysis; type: functional, cell-based
Method in brief: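 A549 cells kept in serum-free medium for 1 h, then exposed to 6 μM compound or 5 μM everolimus, with or without bafilomycin A1 (400 nM), for 6 h. LC3 and p62 levels in lysates assessed by Western blot to follow autophagic flux.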

A549 [5] = experiment: Inhibition of AKT phosphorylation at Ser473 in human A549 cells at 6 uM after 3 to 6 hrs by Western blot analysis; type: cell-based; method in brief: as §1
A549 [6] = experiment: Effect on morphological changes in lysosome puncta in human A549 cells at 6 uM after 6 hrs by immunofluorescence staining-based microscopic analysis relative to control; type: functional, cell-based
Method in brief: (§3)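 A549 cells on chamber slides placed in serum-free medium for 1 h, then exposed for 6 h to 6 μM compound, 5 μM everolimus or 400 nM bafilomycin A1. Fixed in ice-cold methanol for 15 min at −20 °C and blocked. Stained for LC3B, LAMP2 and p62 with Alexa Fluor 488/546/647 secondaries, mounted with DAPI, and puncta assessed by fluorescence microscopy.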

[7] = molecular target: T1, 3-phosphoinositide-dependent protein kinase 1 (Homo sapiens) (UniProt O15530); experiment: Effect on PDK1 phosphorylation at Ser241 in human A549 cells at 6 uM after 3 to 24 hrs by Western blot analysis; type: cell-based; method in brief: as §1
T1 sequence (whole entry): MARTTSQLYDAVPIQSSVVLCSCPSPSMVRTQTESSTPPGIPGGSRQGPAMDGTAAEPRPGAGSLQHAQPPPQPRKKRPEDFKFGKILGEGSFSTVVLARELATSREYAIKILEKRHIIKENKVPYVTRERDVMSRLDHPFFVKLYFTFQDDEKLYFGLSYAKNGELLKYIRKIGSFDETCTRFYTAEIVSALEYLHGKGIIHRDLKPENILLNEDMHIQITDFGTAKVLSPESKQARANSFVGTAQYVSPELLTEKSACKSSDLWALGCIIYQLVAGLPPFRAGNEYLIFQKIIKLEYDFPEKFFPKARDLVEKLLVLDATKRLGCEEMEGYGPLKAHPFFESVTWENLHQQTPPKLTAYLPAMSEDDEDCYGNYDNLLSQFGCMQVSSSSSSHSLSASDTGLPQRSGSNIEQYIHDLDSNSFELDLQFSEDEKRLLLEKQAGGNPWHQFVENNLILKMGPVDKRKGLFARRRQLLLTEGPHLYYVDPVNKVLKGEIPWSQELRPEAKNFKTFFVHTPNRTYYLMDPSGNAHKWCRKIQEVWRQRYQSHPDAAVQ

A549 [8] = experiment: Effect on Puma protein expression in human A549 cells at 24 uM after 6 to 24 hrs by Western blot analysis; type: functional, cell-based; method in brief: as §2
A549 [9] = experiment: Inhibition of AKT in human A549 cells assessed as downregulation of PRAS40 phosphorylation at thr246 at 6 uM after 3 to 12 hrs by Western blot analysis; type: cell-based; method in brief: as §1
A549 [10] = experiment: Effect on Bax-1 protein expression in human A549 cells at 24 uM after 6 to 24 hrs by Western blot analysis; type: functional, cell-based; method in brief: as §2
A549 [11] = experiment: Effect on localization of lysosome puncta with LAMP2 in human A549 cells at 6 uM after 6 hrs by immunofluorescence staining-based microscopic analysis relative to control; type: functional, cell-based; method in brief: as §3
A549 [12] = experiment: Induction of autophagy in human A549 cells assessed as increase in LC3-2 expression at 6 uM by Western blot analysis; type: functional, cell-based; conditions: TDE = time-dependent effect
Method in brief: (§4)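 A549 and MCF7 cells exposed to 6 μM compound, with everolimus 5 μM as autophagy positive control. Total lysates harvested at 0, 4, 8, 12 or 24 h. LC3-I and LC3-II (lipidated) levels assessed by Western blot with LC3B antibody.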

A549 [13] = experiment: Effect on Bcl-XL protein expression in human A549 cells at 24 uM after 6 to 24 hrs by Western blot analysis; type: functional, cell-based; method in brief: as §2
A549 [14] = experiment: Effect on Bcl-2 protein expression in human A549 cells at 24 uM after 6 to 24 hrs by Western blot analysis; type: functional, cell-based; method in brief: as §2
A549 [15] = experiment: Effect on Bid protein expression in human A549 cells at 24 uM after 6 to 24 hrs by Western blot analysis; type: functional, cell-based; method in brief: as §2
MCF7 = experiment: Induction of autophagy in human MCF7 cells assessed as LC3 lipidation at 6 uM after 4 to 24 hrs by Western blot analysis; type: functional, cell-based; method in brief: as §4
A549 [16] = experiment: Inhibition of AKT phosphorylation at thr308 in human A549 cells at 6 uM after 3 to 24 hrs by Western blot analysis; type: cell-based; method in brief: as §1
A549 [17] = experiment: Induction of reactive oxygen species generation in human A549 cells at 6 uM incubated in dark for 1 hr by H2DCFDA dye-based flow cytometric analysis; type: functional, cell-based
Method in brief: (§5)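 A549 cells (4 × 10^5 cells/dish) preloaded with 20 μM H2DCFDA for 1 h, then exposed to compound (6 or 24 μM) for 1 h in the dark at 37 °C. H2O2 at 100 μM served as positive control. Cells washed, resuspended in FACS buffer with 0.3% BSA, and analysed by flow cytometry for intracellular DCF fluorescence intensity.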

A549 [18] = experiment: Effect on p53 protein expression in human A549 cells at 24 uM after 6 to 24 hrs by Western blot analysis; type: functional, cell-based; method in brief: as §2
A549 [19] = experiment: Effect on Mcl-1 protein expression in human A549 cells at 24 uM after 6 to 24 hrs by Western blot analysis; type: functional, cell-based; method in brief: as §2
A549 [20] = experiment: Induction of autophagy in human A549 cells assessed as increase in LC3-2 expression at 6 uM after 4 to 24 hrs by Western blot analysis
A549 [21] = experiment: Induction of autophagic punctation in human A549 cells assessed as increase of puncta with LC3 at 6 uM after 6 hrs by immunofluorescence staining-based microscopic analysis relative to control; type: functional, cell-based; method in brief: as §3
A549 [22] = experiment: Induction of apoptosis in human A549 cells at 24 uM after 24 hrs by FITC-annexin V/propidium iodide staining-based flow cytometric analysis; type: functional, cell-based
Method in brief: (§6)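 A549 cells (5 × 10^5 cells/dish) exposed to compound (24 μM, or 100 nM for vinblastine) for 24 h. Cells washed twice with PBS and stained with FITC–annexin V plus propidium iodide in FACS buffer with 0.3% BSA. Quadrant distribution read by flow cytometry against untreated cells.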

A549 [23] = experiment: Cytostatic activity against human A549 cells by MTT assay; type: functional, cell-based
Method in brief: (§7)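 A549 cells in medium with 10% FBS and 1% penicillin–streptomycin, exposed to compound for 48 h. MTT (5 mg/mL stock) added at the end of exposure, then 3 h further incubation. Formazan dissolved in DMSO and read at 550 nm (reference 700 nm) as a measure of succinate dehydrogenase activity. IC50 taken from the concentration–response curve. Microscopy used for confirmation.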

A549 [24] = experiment: Effect on Bik protein expression in human A549 cells at 24 uM after 6 to 24 hrs by Western blot analysis; type: functional, cell-based; method in brief: as §2
A549 [25] = experiment: Cytotoxicity against human A549 cells assessed as induction of cell death at 24 uM after 48 hrs by microscopic analysis; type: functional, cell-based
A549 [26] = experiment: Induction of reactive oxygen species generation in human A549 cells at 24 uM incubated in dark for 1 hr by H2DCFDA dye-based flow cytometric analysis; type: functional, cell-based; method in brief: as §5
A549 [27] = experiment: Induction of autophagic punctation in human A549 cells assessed as increase of puncta with p62 at 6 uM after 6 hrs by immunofluorescence staining-based microscopic analysis relative to control; type: functional, cell-based; method in brief: as §3
A549 [28] = experiment: Downregulation of Bcl-XL protein expression in human A549 cells at 100 nM after 24 hrs by Western blot analysis; type: functional, cell-based; method in brief: as §2
A549 [29] = experiment: Downregulation of Mcl-1 protein expression in human A549 cells at 100 nM after 24 hrs by Western blot analysis; type: functional, cell-based; method in brief: as §2
A549 [30] = experiment: Induction of apoptosis in human A549 cells assessed as late apoptotic cells at 100 nM after 24 hrs by FITC-annexin V/propidium iodide staining-based flow cytometric analysis relative to control; type: functional; method in brief: as §6
A549 [31] = experiment: Downregulation of BimEL protein expression in human A549 cells at 100 nM after 24 hrs by Western blot analysis; type: functional, cell-based; method in brief: as §2
A549 [32] = experiment: Upregulation of p53 protein expression in human A549 cells at 100 nM after 24 hrs by Western blot analysis; type: functional, cell-based; method in brief: as §2
A549 [33] = experiment: Cytotoxicity against human A549 cells assessed as induction of cell death by microscopic analysis; type: functional, cell-based
A549 [34] = experiment: Induction of apoptosis in human A549 cells assessed as early apoptotic cells at 100 nM after 24 hrs by FITC-annexin V/propidium iodide staining-based flow cytometric analysis relative to control; type: functional; method in brief: as §6
A549 [35] = experiment: Cytostatic activity against human A549 cells after 48 hrs by MTT assay; type: functional, cell-based; method in brief: as §7

CC[C@@]12CCCN3CCc4c(n(c5ccccc45)[C@H](c4ccc(O)c5c4N[C@@H]4CC[C@@]6(CC)CCCN7CC[C@@]54[C@H]76)C1)[C@H]32 [BISLEUCONOTHINE A]
8 µM: IC50 (A549 [23])
inactive: Activity [1] | Activity (A549 [2]) | Activity [7] | Activity (A549 [8]) | Activity (A549 [10]) | Activity (A549 [13]) | Activity (A549 [14]) | Activity (A549 [15]) | Activity (A549 [17]) | Activity (A549 [18]) | Activity (A549 [19]) | Activity (A549 [22]) | Activity (A549 [24])
active: inhibition [3] | Activity (A549 [4]) | inhibition (A549 [5]) | Activity (A549 [6]) | inhibition (A549 [9]) | Activity (A549 [11]) | Activity (A549 [12]) tde | Activity (MCF7) | inhibition (A549 [16]) | Activity (A549 [20]) | Activity (A549 [21]) | Activity (A549 [23]) Dose-dependent effect | Activity (A549 [25]) | Activity (A549 [26]) | Activity (A549 [27])

CC[C@]1(O)C[C@@H]2CN(CCc3c([nH]c4ccccc34)[C@@](C(=O)OC)(c3cc4c(cc3OC)N(C)[C@H]3[C@@](O)(C(=O)OC)[C@H](OC(C)=O)[C@]5(CC)C=CCN6CC[C@]43[C@@H]65)C2)C1 [VINBLASTINE]
active: Activity (A549 [28]) | Activity (A549 [29]) | Activity (A549 [31]) | Activity (A549 [32]) | Activity (A549 [33]) | Activity (A549 [35]) Dose-dependent effect
30%: Activity (A549 [30]) | Activity (A549 [34])
